How the values were obtained:
DU-145 = experiment: Cytotoxicity against human DU145 cells after 48 hrs by SRB assay; format: functional, cell-based; settings: Homo sapiens, DU-145, 48 h; for CC50: read-out: LC50 (the source's name)
Method in brief: (§1)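 Cells grown in RPMI 1640 with 10% FBS and penicillin/streptomycin at 37 °C and 5% CO₂, trypsinized, then seeded at 5 × 10³/well. After 18 h drug-free attachment, samples in DMSO/EtOH/PBS (0.5:0.5:99) were added for 48 h continuous exposure. Cells were fixed with cold TCA (1 h, 4 °C) and stained with SRB (10 min). Tris-solubilized stain read at 490 nm. Triplicate wells, mean ± SD; GI₅₀ derived.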

[1] = Cytotoxicity against human IGROV cells after 48 hrs by SRB assay; format: functional; settings: for CC50: read-out: LC50 (the source's name); method in brief: as §1
[2] = Cytotoxicity against human IGROV-ET cells after 48 hrs by SRB assay; format: functional; settings: for CC50: read-out: LC50 (the source's name); method in brief: as §1
SK-MEL-28 = experiment: Cytotoxicity against human SK-MEL-28 cells after 48 hrs by SRB assay; format: functional, cell-based; settings: Homo sapiens, SK-MEL-28, 48 h; for CC50: read-out: LC50 (the source's name); for GI50: read-out: GI50; method in brief: as §1
A549 = experiment: Cytotoxicity against human A549 cells after 48 hrs by SRB assay; format: functional, cell-based; settings: Homo sapiens, A549, 48 h; for GI50: read-out: GI50; method in brief: as §1
K562 = experiment: Cytotoxicity against human K562 cells after 48 hrs by SRB assay; format: functional; settings: K562, 48 h; for CC50: read-out: LC50 (the source's name); method in brief: as §1
PANC-1 = experiment: Cytotoxicity against human PANC1 cells after 48 hrs by SRB assay; format: functional; settings: PANC-1, 48 h; for CC50: read-out: LC50 (the source's name); method in brief: as §1
HT-29 = experiment: Cytotoxicity against human HT29 cells after 48 hrs by SRB assay; format: functional, cell-based; settings: Homo sapiens, HT-29, 48 h; for CC50: read-out: LC50 (the source's name); method in brief: as §1
LoVo [3] = experiment: Cytotoxicity against human LoVo cells after 48 hrs by SRB assay; format: functional; settings: for CC50: read-out: LC50 (the source's name)
LoVo [4] = experiment: Cytotoxicity against human doxorubicin resistant LoVo cells after 48 hrs by SRB assay; format: functional; settings: for CC50: read-out: LC50 (the source's name); method in brief: as §1
HeLa = experiment: Cytotoxicity against human HeLa cells after 48 hrs by SRB assay; format: functional; settings: for CC50: read-out: LC50 (the source's name); method in brief: as §1
[5] = Cytotoxicity against human HeLa-APL cells after 48 hrs by SRB assay; format: functional; method in brief: as §1
SK-BR-3 = experiment: Cytotoxicity against human SKBR3 cells after 48 hrs by SRB assay; format: functional; settings: SK-BR-3, 48 h; method in brief: as §1

SMILES | CC50 (DU-145) | CC50 [1] | CC50 [2] | CC50 (SK-MEL-28) | LC50 (A549) | CC50 (K562) | GI50 (PANC-1) | TGI (PANC-1) | CC50 (PANC-1) | CC50 (HT-29) | GI50 (LoVo [3]) | TGI (LoVo [3]) | CC50 (LoVo [3]) | CC50 (LoVo [4]) | CC50 (HeLa) | LC50 (concentration giving 50% net cell kill) [5] | GI50 (DU-145; read-out: GI50) | GI50 (HeLa) | TGI (HeLa) | GI50 (HT-29) | further results
C/C=C1\NC(=O)[C@H](Cc2ccccc2)NC(=O)[C@H](C(C)C)NC(=O)[C@@H]([C@H](C)CC)NC(=O)[C@H](NC(=O)[C@H](NC(=O)[C@H](CCCN)NC(=O)[C@H]2CCCN2C(=O)[C@H](NC(=O)[C@@H](NC(=O)[C@@H](NC(=O)[C@H](NC(=O)CCCC(C)C)C(C)C)[C@@H](C)O)C(C)C)C(C)C)[C@H](C)CC)[C@H](C)OC(=O)[C@H](C(C)C)NC1=O | 1.7 µM | 1.39 µM | 1.17 µM | 1.99 µM | 1.83 µM | 4.27 µM | 1.68 µM | 4.98 µM | 2.83 µM | 5.26 µM | 5.49 µM | 8.66 µM | 5.04 µM | 5.06 µM | 1.61 µM | 1.84 µM |  |  |  |  | TGI [2]: 2.86 µM; GI50 ([2]; read-out: GI50): 1.22 µM
C/C=C1\NC(=O)[C@H](Cc2ccccc2)NC(=O)[C@@H](C(C)C)NC(=O)[C@@H]([C@H](C)CC)NC(=O)[C@H](N)[C@H](C)OC(=O)[C@H](C(C)C)NC1=O | 3.31 µM | 2.71 µM | 2.28 µM | 3.87 µM | 3.58 µM | 8.32 µM | 4.35 µM | 9.72 µM | 5.52 µM | 10.3 µM | 14.9 µM | 16.9 µM | 9.83 µM | 9.86 µM | 3.13 µM | 3.58 µM | 5.1 µM | 0.74 µM | 5.42 µM |  | TGI (DU-145): 6 µM; TGI [2]: 5.58 µM; GI50 ([2]; read-out: GI50): 4.4 µM
C/C=C1\NC(=O)[C@H](Cc2ccccc2)NC(=O)[C@@H](C(C)C)NC(=O)[C@@H]([C@H](C)CC)NC(=O)[C@H](NC(=O)[C@H](NC(=O)[C@H](CCCNC(=O)c2cc(F)c(F)c(F)c2F)NC(=O)[C@H]2CCCN2C(=O)[C@H](NC(=O)[C@@H](NC(=O)[C@@H](NC(=O)[C@H](NC(=O)CCCC(C)C)C(C)C)[C@@H](C)O)C(C)C)C(C)C)[C@H](C)CC)[C@H](C)OC(=O)[C@H](C(C)C)NC1=O | 0.831 µM | 0.274 µM | 0.441 µM | 1.06 µM | 1.04 µM | 0.172 µM | 1.58 µM | 1.58 µM | 1.58 µM | 0.202 µM | 0.0842 µM | 0.0938 µM | 0.104 µM | 0.0878 µM | 0.861 µM | 0.869 µM | 0.726 µM | 0.288 µM | 0.685 µM | 0.116 µM | GI50 (DU-145): 0.831 µM; GI50 [1]: 0.217 µM; GI50 ([1]; read-out: GI50): 0.182 µM; GI50 [2]: 0.357 µM; GI50 ([2]; read-out: GI50): 0.332 µM; TGI (SK-MEL-28): 1.06 µM; GI50 (SK-MEL-28): 0.984 µM; TGI (A549): 1.04 µM; GI50 (A549): 1.04 µM; TGI (HT-29): 0.0951 µM; GI50 [5]: 0.493 µM; TGI [5]: 0.595 µM
C/C=C1\NC(=O)[C@H](Cc2ccccc2)NC(=O)[C@@H](C(C)C)NC(=O)[C@@H]([C@H](C)CC)NC(=O)[C@H](NC(=O)[C@H](NC(=O)[C@H](CCCN)NC(=O)[C@H]2CCCN2C(=O)[C@H](NC(=O)[C@@H](NC(=O)[C@@H](NC(=O)[C@@H](C)NC(=O)CCCC(C)C)[C@@H](C)O)C(C)C)C(C)C)[C@H](C)CC)[C@H](C)OC(=O)[C@H](C(C)C)NC1=O | 1.2 µM | 0.828 µM | 0.714 µM | 1.47 µM | 1.4 µM | 3.31 µM | 1.66 µM | 1.9 µM | 2.18 µM | 3.34 µM | 1.98 µM | 2.26 µM | 2.22 µM | 1.85 µM | 0.963 µM | 1.18 µM | 1.81 µM | 1.03 µM | 0.998 µM | 3.03 µM | TGI (DU-145): 1.48 µM; TGI (SK-MEL-28): 1.7 µM; GI50 (SK-MEL-28): 1.99 µM; TGI (A549): 1.43 µM; GI50 (A549): 1.46 µM; TGI (HT-29): 3.18 µM; GI50 (LoVo [4]): 0.8 µM; TGI (LoVo [4]): 1.27 µM; GI50 [5]: 1.68 µM; TGI [5]: 1.42 µM
C/C=C1\NC(=O)[C@H](Cc2ccccc2)NC(=O)[C@@H](C(C)C)NC(=O)[C@@H]([C@H](C)CC)NC(=O)[C@H](NC(=O)[C@H](NC(=O)[C@H](CCCN)NC(=O)[C@H]2CCCN2C(=O)[C@H](NC(=O)[C@@H](NC(=O)[C@@H](NC(=O)[C@H](NC(=O)CC(C)C)C(C)C)[C@@H](C)O)C(C)C)C(C)C)[C@H](C)CC)[C@H](C)OC(=O)[C@H](C(C)C)NC1=O | 1.66 µM | 0.848 µM | 0.708 µM | 1.33 µM | 1.71 µM | 3.81 µM |  |  | 2.88 µM | 3.14 µM | 1.63 µM | 1.99 µM | 2.42 µM | 1.88 µM | 1.63 µM | 1.69 µM | 2.07 µM | 2.09 µM | 2.09 µM | 2.98 µM | TGI (DU-145): 1.86 µM; TGI (SK-MEL-28): 1.62 µM; GI50 (SK-MEL-28): 1.98 µM; TGI (A549): 1.7 µM; GI50 (A549): 1.68 µM; TGI (HT-29): 3.06 µM; GI50 (LoVo [4]): 0.882 µM; TGI (LoVo [4]): 1.39 µM; GI50 [5]: 2.33 µM; TGI [5]: 2 µM
CC[C@@H]1NC(=O)[C@H](Cc2ccccc2)NC(=O)[C@@H](C(C)C)NC(=O)[C@@H]([C@H](C)CC)NC(=O)[C@H](NC(=O)[C@H](NC(=O)[C@H](CCCN)NC(=O)[C@H]2CCCN2C(=O)[C@H](NC(=O)[C@@H](NC(=O)[C@@H](NC(=O)[C@H](NC(=O)CCCC(C)C)C(C)C)[C@@H](C)O)C(C)C)C(C)C)[C@H](C)CC)[C@H](C)OC(=O)[C@H](C(C)C)NC1=O | 1.7 µM | 1.39 µM | 1.17 µM | 1.98 µM | 1.83 µM | 4.26 µM | 3.09 µM | 4.98 µM | 2.83 µM | 5.25 µM | 3.03 µM | 3.86 µM | 4.93 µM | 2.93 µM | 1.6 µM | 1.84 µM | 3.05 µM |  |  | 7.35 µM | TGI (DU-145): 3.07 µM; TGI [1]: 2.22 µM; GI50 ([1]; read-out: GI50): 2.81 µM; TGI [2]: 1.43 µM; GI50 ([2]; read-out: GI50): 1.64 µM; TGI (SK-MEL-28): 3.83 µM; GI50 (SK-MEL-28): 4.48 µM; TGI (HT-29): 9.27 µM; GI50 (LoVo [4]): 2.72 µM; TGI (LoVo [4]): 2.82 µM
C/C=C1\NC(=O)[C@H](Cc2ccccc2)NC(=O)[C@@H](C(C)C)NC(=O)[C@@H]([C@H](C)CC)NC(=O)[C@H](NC(=O)[C@H](NC(=O)[C@H](CCCN)NC(=O)[C@H]2CCCN2C(=O)[C@H](NC(=O)[C@@H](NC(=O)[C@@H](NC(=O)CNC(=O)CCCC(C)C)[C@@H](C)O)C(C)C)C(C)C)[C@H](C)CC)[C@H](C)OC(=O)[C@H](C(C)C)NC1=O | 1.75 µM | 1.43 µM | 1.2 µM | 2.04 µM | 1.89 µM | 4.39 µM | 0.499 µM | 1.25 µM | 2.11 µM | 5.41 µM | 8.76 µM | 8.9 µM | 5.18 µM | 5.2 µM | 1.65 µM | 1.89 µM |  | 0.672 µM | 1.32 µM | 10.9 µM | GI50 (K562): 3.85 µM; TGI (K562): 11.4 µM; TGI (HT-29): 9.54 µM; GI50 (LoVo [4]): 11.1 µM; TGI (LoVo [4]): 9.1 µM
CC[C@@H](C)[C@@H](NC(=O)[C@H](CCCN)NC(=O)[C@H]1CCCN1C(=O)[C@H](NC(=O)[C@@H](NC(=O)[C@@H](NC(=O)[C@H](NC(=O)CCCC(C)C)C(C)C)[C@@H](C)O)C(C)C)C(C)C)C(=O)N[C@H]1C(=O)N[C@H]([C@H](C)CC)C(=O)N[C@H](C(C)C)C(=O)N[C@@H](Cc2ccccc2)C(=O)N/C(=C\c2ccccc2)C(=O)N[C@@H](C(C)C)C(=O)O[C@H]1C | 0.893 µM | 0.559 µM | 0.629 µM | 1.39 µM | 1.11 µM |  | 4.54 µM | 4.45 µM | 2.14 µM | 5.22 µM | 0.836 µM | 1.42 µM | 1.89 µM |  | 0.936 µM | 0.704 µM | 1.39 µM | 1.5 µM | 1.18 µM | 5.13 µM | TGI (DU-145): 1.12 µM; TGI (SK-BR-3): 1.15 µM; GI50 (SK-BR-3; read-out: GI50): 0.601 µM; CC50 (SK-BR-3; read-out: LC50 (the source's name)): 0.806 µM; TGI (HT-29): 10.1 µM
